Square brackets hold non-standard residues; d marks the D form. Peptide text beside a SMILES is read from it. * marks the point of attachment. F2Pmp = N[C@@H](Cc1ccc(C(F)(F)P(=O)(O)O)cc1)C(=O)O; Fmoc = O=C(OCC1c2ccccc2-c2ccccc21)*; OBn = c1ccc(CO*)cc1
What was measured:
[1] = target: T1, Tyrosine-protein phosphatase non-receptor type 1 (Homo sapiens, UniProt P18031); test: Inhibition of human Protein-tyrosine phosphatase 1B expressed in Escherichia coli BL21 (DE3) cells
T1 sequence (P18031 whole entry): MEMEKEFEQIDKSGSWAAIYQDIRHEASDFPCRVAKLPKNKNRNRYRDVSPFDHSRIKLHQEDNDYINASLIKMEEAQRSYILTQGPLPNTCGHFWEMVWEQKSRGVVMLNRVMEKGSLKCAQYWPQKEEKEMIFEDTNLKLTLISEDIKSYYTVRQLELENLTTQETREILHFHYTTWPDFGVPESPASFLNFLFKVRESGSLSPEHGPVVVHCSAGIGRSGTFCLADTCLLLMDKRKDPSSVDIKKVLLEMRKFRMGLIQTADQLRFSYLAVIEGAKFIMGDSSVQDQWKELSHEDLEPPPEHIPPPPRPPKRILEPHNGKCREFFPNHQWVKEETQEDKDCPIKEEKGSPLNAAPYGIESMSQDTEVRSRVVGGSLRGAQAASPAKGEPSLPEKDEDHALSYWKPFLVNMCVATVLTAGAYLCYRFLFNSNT
How it was run: (§1)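 Recombinant enzymes made in E. coli BL21(DE3) and purified as published previously. Assay run at 30 °C, pH 7.0, in 50 mM 3,3-dimethylglutarate, 1 mM EDTA, ionic strength brought to 150 mM with NaCl. Substrate pNPP fixed at each enzyme's Km. Enzyme added to start, NaOH quench, A405 read. Six to eight inhibitor concentrations used. IC50 obtained by fitting relative activity to a four-parameter slope-factor equation.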

[2] = target: Secreted effector protein (Yersinia pestis, UniProt O68720); test: Inhibition of Tyrosine phosphatase from Yersinia pestis expressed in Escherichia coli BL21 (DE3) cells; how it was run: as §1
Secreted effector protein, sequence (O68720 whole entry): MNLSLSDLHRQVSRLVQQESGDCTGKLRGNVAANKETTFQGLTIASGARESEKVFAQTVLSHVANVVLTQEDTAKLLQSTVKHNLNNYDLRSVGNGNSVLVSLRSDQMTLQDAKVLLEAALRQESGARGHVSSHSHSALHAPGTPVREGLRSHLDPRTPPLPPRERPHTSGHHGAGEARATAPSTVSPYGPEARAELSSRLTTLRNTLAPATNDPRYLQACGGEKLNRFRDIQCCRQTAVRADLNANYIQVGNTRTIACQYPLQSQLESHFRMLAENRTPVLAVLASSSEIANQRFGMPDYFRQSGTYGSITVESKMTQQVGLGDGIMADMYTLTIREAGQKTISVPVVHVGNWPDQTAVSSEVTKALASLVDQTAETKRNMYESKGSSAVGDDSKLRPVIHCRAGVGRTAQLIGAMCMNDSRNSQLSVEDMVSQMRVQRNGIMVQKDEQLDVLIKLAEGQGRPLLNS

[3] = target: T1, Tyrosine-protein phosphatase non-receptor type 1; test: Inhibitory potency against human Protein-tyrosine phosphatase 1B expressed in Escherichia coli BL21 (DE3) cells; how it was run: as §1

| SMILES | IC50 [1] | IC50 [2] | Ki [3] |
| --- | --- | --- | --- |
| CC(C)C[C@H](NC(=O)[C@H](Cc1ccc(OC(F)(C(=O)O)C(=O)O)cc1)NC(=O)[C@H](CCC(=O)OCc1ccccc1)NC(=O)OCC1c2ccccc2-c2ccccc21)C(N)=O | 1.5 µM | 2.9 µM | – |
| CC(C)C[C@H](NC(=O)[C@H](Cc1ccc(C(F)(C(=O)O)C(=O)O)cc1)NC(=O)[C@H](CCC(=O)OCc1ccccc1)NC(=O)OCC1c2ccccc2-c2ccccc21)C(N)=O | 3.1 µM | 3.1 µM | – |
| CC(C)C[C@H](NC(=O)[C@H](Cc1ccc(CC(=O)O)c(O)c1)NC(=O)[C@H](CCC(=O)O)NC(=O)OCC1c2ccccc2-c2ccccc21)C(N)=O | 4 µM | > 800 µM | – |
| CC(C)C[C@H](NC(=O)[C@H](Cc1ccc(C(F)(F)C(=O)O)cc1)NC(=O)[C@H](CCC(=O)O)NC(=O)OCC1c2ccccc2-c2ccccc21)C(N)=O | 1.4 µM | > 800 µM | – |
| CC(C)C[C@H](NC(=O)[C@H](Cc1ccc(C(C(=O)O)C(=O)O)cc1)NC(=O)[C@H](CCC(=O)O)NC(=O)OCC1c2ccccc2-c2ccccc21)C(N)=O | 0.8 µM | > 800 µM | – |
| CC(C)C[C@H](NC(=O)[C@H](Cc1ccc(OCC(=O)O)c(C(=O)O)c1)NC(=O)[C@H](CCC(=O)OCc1ccccc1)NC(=O)OCC1c2ccccc2-c2ccccc21)C(N)=O | 8.3 µM | 10.5 µM | – |
| CC(C)C[C@H](NC(=O)[C@H](Cc1ccc(CC(=O)O)c(C(=O)O)c1)NC(=O)[C@H](CCC(=O)O)NC(=O)OCC1c2ccccc2-c2ccccc21)C(N)=O | 0.7 µM | > 800 µM | – |
| CC(C)C[C@H](NC(=O)[C@H](Cc1ccc(CC(=O)O)c(C(=O)O)c1)NC(=O)[C@H](CCC(=O)OCc1ccccc1)NC(=O)OCC1c2ccccc2-c2ccccc21)C(N)=O | 44 µM | 142 µM | – |
| CC(C)C[C@H](NC(=O)[C@H](Cc1ccc(OC(C(=O)O)C(=O)O)cc1)NC(=O)[C@H](CCC(=O)O)NC(=O)OCC1c2ccccc2-c2ccccc21)C(N)=O | – | > 800 µM | 29 µM |
| CC(C)C[C@H](NC(=O)[C@H](Cc1ccc(OCC(=O)O)c(C(=O)O)c1)NC(=O)[C@H](CCC(=O)O)NC(=O)OCC1c2ccccc2-c2ccccc21)C(N)=O | 54.7 µM | > 100 µM | – |
| CC(C)C[C@H](NC(=O)[C@H](Cc1ccc(OCC(=O)O)cc1)NC(=O)[C@H](CCC(=O)OCc1ccccc1)NC(=O)OCCc1ccccc1)C(N)=O | 58.2 µM | 8 µM | – |
| CC(C)C[C@H](NC(=O)[C@H](Cc1ccc(C(F)(C(=O)O)C(=O)O)cc1)NC(=O)[C@H](CCC(=O)O)NC(=O)OCC1c2ccccc2-c2ccccc21)C(N)=O | 0.7 µM | > 800 µM | – |
| CC(C)C[C@H](NC(=O)[C@H](Cc1ccc(OC(C(=O)O)C(=O)O)cc1)NC(=O)[C@H](CCC(=O)OCc1ccccc1)NC(=O)OCC1c2ccccc2-c2ccccc21)C(N)=O | 116 µM | 82 µM | – |
| CC(C)C[C@H](NC(=O)[C@H](Cc1ccc(C(F)(F)P(=O)(O)O)cc1)NC(=O)[C@H](CCC(=O)OCc1ccccc1)NC(=O)OCC1c2ccccc2-c2ccccc21)C(N)=O (Fmoc-Glu(OBn)-[F2Pmp]-Leu-NH2) | 1.41 µM | 5.2 µM | – |
